The list is not random: actives were taken first. Their share in the collection is about 1.7%.
PglD inh – inhibitors of Campylobacter jejuni PglD acetyltransferase; purified PglD enzyme, DTNB colorimetric CoA detection; inhibition, % at 12.5 µM; 0.098% of 360,000 active; AID 602405; in the data active = inhibition above about 16%, passing the limit was not always enough
Rtt109 HAT inh – C. albicans Rtt109 histone acetyltransferase inhibition | Q5AAJ8 | purified Rtt109/Vps75, ThioGlo CoA-SH fluorescence, 4 h | inhibition, % at 34.9 µM | 0.16% of 330,000 active | AID 540336;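 active = inhibition of at least 50% in every replicate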
Target sequence (Q5AAJ8 whole entry, looked up): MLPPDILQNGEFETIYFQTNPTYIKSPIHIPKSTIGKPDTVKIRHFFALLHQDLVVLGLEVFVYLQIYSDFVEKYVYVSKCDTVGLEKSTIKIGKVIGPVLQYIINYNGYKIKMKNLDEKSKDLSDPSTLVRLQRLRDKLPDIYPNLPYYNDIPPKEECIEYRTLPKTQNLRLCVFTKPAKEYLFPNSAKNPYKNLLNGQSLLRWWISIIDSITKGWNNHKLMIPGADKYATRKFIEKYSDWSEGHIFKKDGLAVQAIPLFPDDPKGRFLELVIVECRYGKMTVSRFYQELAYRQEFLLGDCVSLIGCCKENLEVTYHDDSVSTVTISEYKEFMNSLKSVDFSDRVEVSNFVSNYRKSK
PfHsp90 set2 – reduces growth (ATP signal) of yeast expressing P. falciparum Hsp90; inhibition, % at 9.4 µM; S. cerevisiae expressing PfHsp90, BacTiter-Glo ATP, 48 h; yeast lacking PDR1 and PDR3 efflux regulators; 0.32% of 310,000 active;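 active = every replicate shows inhibition above about 80%, whatever the replicate mean, limit read from the data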;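 also: 0% = DMSO neutral controls and 100% = 20 µM radicicol positive controls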
CSC inhib – blocks cancer stem cells | cancer stem cell-like cells viability, luminescence | inhibition, % at 7.5 µM | 1.1% of 300,000 active | AID 2717; in the data active = inhibition above about 75%; tested in HMLE shEcad cells
SKKanGAS inh – inhibitors of SKKanGAS S. pyogenes growth in kanamycin (SK-promoter or general growth effect); BacTiter-Glo, 6 h; inhibition, % at 7.5 µM; 1.3% of 300,000 active; AID 1662;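 active = mean replicate score, as percent of positive control median, at least 50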;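 also: strain carries kanamycin resistance gene driven by streptokinase promoter and grows in 40 µg/ml kanamycin; loss of luminescence reflects streptokinase promoter inhibition or plain growth inhibition; 0% = median of DMSO wells and 100% = positive control at its reference dose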
FN deposit inh – fibronectin deposition inhibition; AH1F fibroblasts, Alexa488-fibronectin deposition fluorescence, overnight; inhibition, % at 12.6 µM; 0.086% of 350,000 active; AID 743247;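 active = mean inhibition across replicates of 30% or more, regardless of how many single replicates reach that level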;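 also: positive control wells lacked labelled fibronectin entirely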
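Schedule: 1 h cell adhesion before compound, then overnight fibronectin incubation; test system: AH1F fibroblast monolayer depositing Alexa488-labelled fibronectin into matrix; quantity: 10000 AH1F cells per well; probe or stimulus: fluorescent fibronectin at 24 nM final; signal: fluorescence, ex 485 nm, em 525 nm; evaluation: percent inhibition as loss of matrix-bound fibronectin fluorescence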
The depositor's hits bear a star; nt = not tested or not shown.

SMILES | PglD inh | Rtt109 HAT inh | PfHsp90 set2 | CSC inhib | SKKanGAS inh | FN deposit inh
CC(/C=C1\SC(=S)N(CCC(=O)Nc2cccc(C(=O)O)c2)C1=O)=C\c1ccccc1 | -3 | 12 | 8 | nt | 112* | 7
CC(C)(C)C(=O)C(Cl)C(=O)Nc1ccccc1 (stereo not drawn) | nt | -8 | 107* | -10 | -7 | -10
C=C1c2cccc(O)c2C(O)=C2C(=O)[C@]3(O)C(O)=C(C(N)=O)C(=O)[C@@H](N(C)C)[C@@H]3[C@@H](O)[C@H]12 | -2 | -9 | 9 | -15 | 106* | nt
COc1ccc([N+](=O)[O-])cc1NC(=O)CCN1CCN(C)CC1 | nt | -8 | -31 | 12 | -3 | 3
COc1cccc(CNC(=O)C[C@@H]2C=C[C@@H](NC(=O)C3CCOCC3)[C@H](CO)O2)c1 | 1 | nt | nt | nt | nt | -13
Cc1nn(-c2nc3ccccc3[nH]2)c(N)c1-c1ccc(Cl)cc1 | -3 | 2 | 37 | 33 | 68* | nt
Cc1ccc(C(=O)CC(=O)COc2ccc(Cl)cc2)cc1 | nt | -4 | -11 | 5 | 64* | -10
Cn1c(CC(=O)Nc2ccc(Cl)c(Cl)c2)n[nH]c1=S | 3 | 0 | 5 | 7 | 0 | 0
CNC[C@H]1Oc2ccc(NC(=O)Cn3cnnn3)cc2CC(=O)N([C@@H](C)CO)C[C@@H]1C | -1 | nt | nt | nt | nt | nt
O=C(CC(F)(F)F)N1C[C@@H]2[C@H](c3ccccc31)[C@@H](CO)N2C(=O)Cc1ccccc1 | 1 | nt | nt | nt | nt | nt
CCOC(=O)C1CCN(C2CC(=O)N(c3ccc(OCC)cc3)C2=O)CC1 (stereo not drawn) | 4 | 0 | -54 | -7 | 0 | nt
C[C@@H]1CCCCO[C@@H](CN(C)C(=O)c2ccccc2)[C@H](C)CN([C@H](C)CO)C(=O)c2cc(NS(=O)(=O)c3ccc(F)cc3)ccc2O1 | 0 | nt | nt | nt | nt | nt
Cc1cccc(NC(=S)N/N=C/c2c[nH]c3ccccc23)c1 | -2 | 6 | -18 | 79* | 8 | 5
O=C(NNC(=O)c1cccnc1SCc1cccc([N+](=O)[O-])c1)c1ccccn1 | -6 | nt | -8 | nt | 75* | 14
O=C(Nc1ccc(-c2nc3ccc(NC(=O)c4cccs4)cc3[nH]2)cc1)c1cccs1 | nt | -9 | -17 | 102* | 0 | nt
C=CCc1ccccc1OCC(=O)N/N=C/c1ccc(OC(C)=O)cc1OC(C)=O | -5 | 10 | 2 | 77* | 14 | 22
C/C(=N\NC(=O)c1ccccc1F)c1cccc(NC(=O)c2ccccc2)c1 | -3 | 10 | -6 | nt | 4 | -7
CN(/N=C/c1ccc(Cl)cc1)c1ncc(Cl)cc1C(F)(F)F | 7 | -4 | -21 | 51 | 73* | 10
C[C@@H]1CCCCO[C@@H](CN(C)S(=O)(=O)c2ccc(Cl)cc2)[C@@H](C)CN([C@H](C)CO)C(=O)c2cc(NC(=O)Nc3ccccc3)ccc2O1 | 6 | nt | nt | nt | nt | nt
Cc1cc(=O)[nH]c(SCC(=O)Nc2ccc(F)cc2)c1C#N | 0 | 15 | -6 | -11 | 23 | -2
CC(C)=CCc1c2c(c3occ(-c4ccc(O)c(O)c4)c(=O)c3c1O)C=CC(C)(C)O2 | nt | 9 | 102* | nt | nt | -13
COc1ccc(OC)c(C2C(C(=O)N(C)C)=C(C)Nc3nc4ccccc4n32)c1 (stereo not drawn) | -3 | -12 | -21 | -19 | -3 | nt
C[C@@H](NC(=O)c1nc[nH]c1C(=O)N[C@@H](Cc1ccccc1)C(=O)OC(C)(C)C)c1ccccc1 | -5 | 1 | -13 | 48 | 84* | -4
CCCNC(=O)c1cc2c(c(-c3cccc(-c4ccc(C#N)cc4)c3)n1)[C@H](CCO)N(C(=O)CC)C2 | nt | nt | nt | nt | nt | 2
CC(CN1CCN(CCOCCO)CC1)CN1c2ccccc2Sc2ccc(Cl)cc21 (stereo not drawn) | 11 | nt | nt | nt | nt | -4
SMILES | PglD inh | Rtt109 HAT inh | PfHsp90 set2 | CSC inhib | SKKanGAS inh | FN deposit inh
CCC(NC(=S)NC1CCCCC1)c1ccc(C(C)C)cc1 (stereo not drawn) | -3 | 0 | nt | 12 | 65* | -1
N#CC1=C(SCC(=O)c2ccc(Cl)cc2)NC2=C(C(=O)CCC2)C1c1ccco1 (stereo not drawn) | -8 | 24 | -2 | 93* | 16 | nt
CC1(C)OC(C(O)(c2ccccc2)c2ccccc2)[C@@H](C(O)(c2ccccc2)c2ccccc2)O1 (stereo partly drawn) | -1 | 0 | -8 | 108* | 51* | -9
CCOC(=O)C(=NCCCN1CCOCC1)NNc1cccc(C(F)(F)F)c1 | 3 | 6 | -1 | 86* | 4 | -7
COc1ccccc1CN1[C@H](CO)[C@@H]2c3ccccc3N(C(=O)c3ccncc3)C[C@@H]21 | -3 | nt | nt | nt | nt | nt
CCCCn1c(NC(=O)CC)c(C#N)c2nc3ccccc3nc21 | -4 | 4 | 14 | -7 | 31 | 0
COc1ccccc1CNC(=O)Cc1csc(NC(=O)Nc2ccccc2OC)n1 | -2 | -13 | -16 | nt | 49 | 3
CO[C@H]1CN(C)C(=O)c2cc(NC(=O)Nc3ccc4c(c3)OCO4)ccc2OC[C@@H](C)NC[C@H]1C | 0 | nt | nt | nt | nt | -19
COc1ccc(NC(=O)N(C)C[C@H]2Oc3c(NC(=O)NC(C)C)cccc3C(=O)N([C@H](C)CO)C[C@H]2C)cc1 | -2 | nt | nt | nt | nt | nt
CCOC(=O)c1cnn(-c2ccc(NS(=O)(=O)c3ccc(Cl)cc3)cc2)c1C(F)(F)F | nt | 9 | -11 | 17 | 55* | 2
COc1ccc(/C=C/C(=O)NC(=S)NNC(=O)[C@H]2C[C@@H]2c2ccccc2)cc1OC | -7 | -4 | -68 | 0 | 63* | -12
C=CCN1C(=O)/C(=C/c2ccc(OC(C)=O)c(OCC)c2[N+](=O)[O-])SC1=S | nt | -4 | -47 | nt | 77* | 0
C[C@H]1CN([C@@H](C)CO)C(=O)c2cc(NC(=O)C3CCCCC3)ccc2O[C@H]1CN(C)Cc1ccc2c(c1)OCO2 | 1 | nt | nt | nt | nt | -7
O=C(NCC1CC1)[C@H]1[C@H](CO)[C@H]2Cn3c(ccc(-c4cccnc4)c3=O)[C@H]2N1C(=O)NC1CCCC1 | 0 | nt | nt | nt | nt | nt
COc1cc(C2NCC(c3ccc(Cl)cc3Cl)c3c2[nH]c2ccccc32)cc(OC)c1OC (stereo not drawn) | -1 | 5 | 0 | 81* | 40 | 1
CCSc1ccc2c(c1)N(CCCN1CCN(C)CC1)c1ccccc1S2 | 3 | 18 | 13 | 78* | nt | -7
CCN1CCN(C(=O)c2ccc(CSc3ccc(C)cc3)cc2)CC1 | 1 | 4 | 19 | 155* | 11 | 6
C[C@@H]1CN([C@H](C)CO)C(=O)c2cc(C#C[C@@H](C)O)cnc2O[C@@H]1CN(C)C(=O)c1ccccc1F | 0 | nt | nt | nt | nt | nt
COc1ccc(Cl)cc1C(=O)NNC(=S)NC(=O)c1ccc(F)c(F)c1 | 3 | -4 | 10 | nt | 99* | nt
C=CC(=O)N1C/C(=C/c2ccc(Cl)cc2)C(=O)/C(=C\c2ccc(Cl)cc2)C1 | nt | 8 | 18 | nt | nt | -4
CCOc1cc(/C=N/Nc2ccc(C(=O)O)cc2)ccc1OC(=O)c1ccccc1C | nt | -3 | 19 | 4 | 75* | -5
CCOc1ccc(/C=C2\CCC(C3CCCC3)C2=O)cc1 (stereo not drawn) | -9 | nt | 26 | -9 | 1 | -7

Compound activity: PubChem BioAssay, Broad Institute
